Source: BindingDB's records for doi:10.1016/j.bmcl.2012.02.015 (Glaxosmithkline, 2012)
pKd: −log10 of the molar value.

Target: Muscarinic acetylcholine receptor M3 (Homo sapiens, UniProt P20309)
Assay: Antagonist potency at human muscarinic acetylcholine M3 receptor expressed in CHO cells assessed as inhibition of Ach-induced calcium mobilization by FLIPR analysis relative to control
Method in brief: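 Human M3 receptor in CHO cells, ACh-stimulated calcium mobilization by FLIPR. pA2 derived from the ratio of the ACh EC50 with and without antagonist. Run only where the IC50 was below 10 nM. Values above 11 could not be determined accurately.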

Chain of Muscarinic acetylcholine receptor M3 (P20309 whole entry): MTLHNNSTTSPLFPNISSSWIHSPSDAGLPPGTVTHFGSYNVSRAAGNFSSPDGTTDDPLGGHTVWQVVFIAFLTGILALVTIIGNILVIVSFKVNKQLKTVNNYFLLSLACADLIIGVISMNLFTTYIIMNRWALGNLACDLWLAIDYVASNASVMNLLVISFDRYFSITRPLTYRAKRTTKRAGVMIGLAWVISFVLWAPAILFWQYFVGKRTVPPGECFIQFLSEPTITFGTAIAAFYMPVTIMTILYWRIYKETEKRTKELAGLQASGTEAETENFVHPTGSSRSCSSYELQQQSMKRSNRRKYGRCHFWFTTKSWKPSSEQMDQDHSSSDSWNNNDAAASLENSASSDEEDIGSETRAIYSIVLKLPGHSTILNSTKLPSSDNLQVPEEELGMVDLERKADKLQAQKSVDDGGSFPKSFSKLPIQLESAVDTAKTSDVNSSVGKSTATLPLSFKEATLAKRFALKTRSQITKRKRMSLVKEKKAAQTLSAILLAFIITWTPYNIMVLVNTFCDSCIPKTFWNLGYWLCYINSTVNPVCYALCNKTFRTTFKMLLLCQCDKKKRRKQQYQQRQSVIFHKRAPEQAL

Row | Compound | pKd
1 | CCC[N+]1(C)C2CCC1CC(CC(C#N)(c1ccccc1)c1ccccc1)C2 (stereo not drawn) | 10.30
2 | COCCOCC[N+]1(C)C2CCC1CC(CC(C#N)(c1ccccc1)c1ccccc1)C2 (stereo not drawn) | 9.20
3 | C[N+]1(CC2CC2)C2CCC1CC(CC(C#N)(c1ccccc1)c1ccccc1)C2 (stereo not drawn) | 10.30
4 | CC[N+]1(C)C2CCC1CC(CC(C#N)(c1ccccc1)c1ccccc1)C2 (stereo not drawn) | 10.30
5 | C[N+]1(CCO)C2CCC1CC(CC(C#N)(c1ccccc1)c1ccccc1)C2 (stereo not drawn) | 9.80
6 | C=CC[N+]1(C)C2CCC1CC(CC(C#N)(c1ccccc1)c1ccccc1)C2 (stereo not drawn) | 8.90
7 | COCC[N+]1(C)C2CCC1CC(CC(C#N)(c1ccccc1)c1ccccc1)C2 (stereo not drawn) | 9.30
8 | C[N+]1(CCCC#N)C2CCC1CC(CC(C#N)(c1ccccc1)c1ccccc1)C2 (stereo not drawn) | 9.80
